# Measurements pooled from the literature.
# Lines come from different studies, so protocols differ.
# CDK3: Cyclin-dependent kinase 3 (CDK3, Homo sapiens, UniProt Q00526)
# CDK3 with cyclin E: Cyclin-dependent kinase 3, with cyclin E (CDK3, Homo sapiens, UniProt Q00526)
# CDK3 with cyclin E2: Cyclin-dependent kinase 3, with cyclin E2 (CDK3, Homo sapiens, UniProt Q00526)
SMILES,target,read-out,action,technique,tested at,measurement,result
CN(C)c1ncnc(-c2ccc3nc(Nc4cc(CN5CCN(C(=O)CC(F)(F)F)CC5)ccn4)[nH]c3c2)c1Cl,CDK3,cell-free assay,,competition with immobilised ligand,1 µM,remaining binding,86%
CC(C)c1ccc(NC(=O)c2cccs2)c(-c2nc3ccccc3[nH]c2=O)c1,CDK3 with cyclin E,enzyme activity,inhibitor,,1 µM,activity vs control,109%
O=C(Nc1cnn(-c2csc(C(=O)NC3COC3)c2)c1)Nc1ccccc1Cl,CDK3 with cyclin E2,enzyme activity,inhibitor,,5 µM,remaining activity,95.8%
CNC(=O)c1cc(Oc2ccc(NC(=O)Nc3ccc(Cl)c(C(F)(F)F)c3)cc2)ccn1,CDK3 with cyclin E,enzyme activity,inhibitor,,10 µM,inhibition,0%
Cc1cnc(NC2CCOCC2)nc1-n1cnc(C(=O)NC(CN)c2cc(F)cc(Cl)c2)c1 (stereo not shown),CDK3 with cyclin E,enzyme activity,inhibitor,radiometric,1 µM,remaining activity,5%
CO[C@@H](C)c1c(Nc2ccc([C@@H](N(C)C(=O)C3CCS(=O)(=O)CC3)C(F)(F)F)cc2)cnc2cc(Cl)nn12,CDK3,cell-free assay,,competition with immobilised ligand,1 µM,remaining binding,88%
CCN(CC)CCNC(=O)c1c(C)[nH]c(/C=C2\C(=O)Nc3ccc(F)cc32)c1C,CDK3 with cyclin E,enzyme activity,inhibitor,,10 µM,inhibition,41%
Cc1ccc(C(=O)Nc2ccc(CN3CCN(C)CC3)c(C(F)(F)F)c2)cc1C#Cc1cnc2cccnn12,CDK3,enzyme activity,inhibitor,,23.5 nM,remaining activity,95%
NS(=O)(=O)c1cc(NC(=O)C2(c3ccccc3Cl)CC2)ccc1Oc1cccc(Cl)c1,CDK3,cell-free assay,,competition with immobilised ligand,1 µM,remaining binding,90%
Cc1sc(C(=O)NC2COC2)cc1-n1cc(NC(=O)Nc2c(F)cccc2Cl)cn1,CDK3 with cyclin E2,enzyme activity,inhibitor,,10 µM,remaining activity,103%
O=C(NCc1ncc(C(F)(F)F)cc1Cl)c1ccc2c(c1)C1(CCS(=O)(=O)CC1)[C@@H](C1CC1)N2S(=O)(=O)c1ccc(F)cc1,CDK3,cell-free assay,,competition with immobilised ligand,1 µM,remaining binding,41%
N#CCCc1ccc2c(c1)-c1[nH]c3ccc([N+](=O)[O-])cc3c1CC(=O)N2,CDK3 with cyclin E,cell-free assay,,,0.5 µM,remaining signal,39.7%
CN(C)CC#Cc1ccc(OCCCc2sc(N3CCc4cccc(C(=O)Nc5nc6ccccc6s5)c4C3)nc2C(=O)O)c(F)c1,CDK3,cell-free assay,,competition with immobilised ligand,1 µM,remaining binding,68%
CC(C)(C)c1nc2c(s1)c1nc(N)ncc1c1ccc(NS(=O)(=O)c3c(F)cccc3F)c(F)c12,"Cyclin-dependent kinase 3, with cyclin C (CDK3, Homo sapiens, UniProt Q00526)",enzyme activity,inhibitor,radiometric,1 µM,remaining activity,97%
CS(=O)(=O)Nc1cccc(-c2csc(NC(=O)CSc3nc4nccnc4c(=O)n3CCc3ccccc3)n2)c1,"Cyclin-dependent kinase 3, with cyclin E1 (CDK3, Homo sapiens, UniProt Q00526)",enzyme activity,inhibitor,,10 µM,inhibition,2%
Cc1ccc(-n2nc(C(C)(C)C)cc2NC(=O)Nc2ccc(OCCN3CCOCC3)c3ccccc23)cc1,CDK3 with cyclin E,enzyme activity,inhibitor,,10 µM,inhibition,-10%
